The results in this text go back to ChEMBL document CHEMBL4619796, “Discovery of 3-Quinazolin-4(3H)-on-3-yl-2,N-dimethylpropanamides as Orally Active and Selective PI3Kα Inhibitors” (ACS Med Chem Lett, 2020).

Data set [1] concerns BT-474. Put plainly: Antitumor activity against PI3KCA mutant human BT474 cells xenografted in BALB/c nude mouse assessed as tumor growth inhibition at 30 mg/kg, po administered once daily for 21 days by caliper method relative to control. Type of data set: functional. As to conditions: BT-474, po, 504 h, read-out: TGI. The procedure, abridged:
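BT-474 (PIK3CA mutant human breast ductal carcinoma) subcutaneous xenografts in Balb/c nude mice. Oral dosing once daily for 21 days. Vehicle 0.5% MC + 0.2% Tween 80. Read-out is tumor growth inhibition.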

The target in data set [2] is Phosphatidylinositol 4,5-bisphosphate 3-kinase catalytic subunit beta isoform (Homo sapiens, UniProt P42338). Put plainly: Inhibition of PI3Kbeta in human MDA-MB-468 cells assessed as reduction in AKT phosphorylation at residue S473 measured after 30 mins by sandwich ELISA. Background: An ELISA detects its analyte on a solid surface through an enzyme-linked reagent.
Phosphatidylinositol 4,5-bisphosphate 3-kinase catalytic subunit beta isoform, sequence (P42338 whole entry, canonical isoform): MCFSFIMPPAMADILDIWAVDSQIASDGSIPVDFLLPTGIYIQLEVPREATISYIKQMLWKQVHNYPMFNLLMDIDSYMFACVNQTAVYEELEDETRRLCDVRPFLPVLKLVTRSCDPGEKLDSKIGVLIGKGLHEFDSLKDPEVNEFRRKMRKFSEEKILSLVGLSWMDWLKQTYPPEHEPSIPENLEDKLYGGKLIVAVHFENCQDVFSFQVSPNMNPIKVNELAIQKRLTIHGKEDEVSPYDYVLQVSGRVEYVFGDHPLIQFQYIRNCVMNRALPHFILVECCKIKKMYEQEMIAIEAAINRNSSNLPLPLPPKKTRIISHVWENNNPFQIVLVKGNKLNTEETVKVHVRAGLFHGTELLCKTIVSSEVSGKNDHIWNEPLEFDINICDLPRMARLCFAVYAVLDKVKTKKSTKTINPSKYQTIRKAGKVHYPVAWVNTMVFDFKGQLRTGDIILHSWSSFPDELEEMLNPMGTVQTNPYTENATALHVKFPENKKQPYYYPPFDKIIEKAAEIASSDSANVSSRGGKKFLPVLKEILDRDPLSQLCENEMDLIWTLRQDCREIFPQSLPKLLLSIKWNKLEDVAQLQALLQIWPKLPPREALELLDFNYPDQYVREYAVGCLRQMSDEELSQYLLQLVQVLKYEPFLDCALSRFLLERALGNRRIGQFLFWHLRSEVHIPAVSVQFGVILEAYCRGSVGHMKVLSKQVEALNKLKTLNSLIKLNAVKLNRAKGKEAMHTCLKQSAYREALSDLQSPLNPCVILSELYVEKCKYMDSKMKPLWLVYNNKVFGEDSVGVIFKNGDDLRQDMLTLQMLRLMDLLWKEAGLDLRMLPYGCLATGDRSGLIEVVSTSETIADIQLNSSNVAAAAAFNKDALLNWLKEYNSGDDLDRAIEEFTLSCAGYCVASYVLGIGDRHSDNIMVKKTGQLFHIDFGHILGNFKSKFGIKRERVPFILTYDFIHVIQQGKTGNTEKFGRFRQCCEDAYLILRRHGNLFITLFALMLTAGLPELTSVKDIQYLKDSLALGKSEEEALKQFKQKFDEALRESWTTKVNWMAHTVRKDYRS

Data set [3] deals with Phosphatidylinositol 4,5-bisphosphate 3-kinase catalytic subunit gamma isoform (Mus musculus, UniProt Q9JHG7). Description: Inhibition of PI3Kgamma in mouse RAW264.7 cells assessed as reduction in AKT phosphorylation at residue S473 treated with mouse C5a component and measured after 3 mins.
Phosphatidylinositol 4,5-bisphosphate 3-kinase catalytic subunit gamma isoform, sequence (Q9JHG7 whole entry, canonical isoform): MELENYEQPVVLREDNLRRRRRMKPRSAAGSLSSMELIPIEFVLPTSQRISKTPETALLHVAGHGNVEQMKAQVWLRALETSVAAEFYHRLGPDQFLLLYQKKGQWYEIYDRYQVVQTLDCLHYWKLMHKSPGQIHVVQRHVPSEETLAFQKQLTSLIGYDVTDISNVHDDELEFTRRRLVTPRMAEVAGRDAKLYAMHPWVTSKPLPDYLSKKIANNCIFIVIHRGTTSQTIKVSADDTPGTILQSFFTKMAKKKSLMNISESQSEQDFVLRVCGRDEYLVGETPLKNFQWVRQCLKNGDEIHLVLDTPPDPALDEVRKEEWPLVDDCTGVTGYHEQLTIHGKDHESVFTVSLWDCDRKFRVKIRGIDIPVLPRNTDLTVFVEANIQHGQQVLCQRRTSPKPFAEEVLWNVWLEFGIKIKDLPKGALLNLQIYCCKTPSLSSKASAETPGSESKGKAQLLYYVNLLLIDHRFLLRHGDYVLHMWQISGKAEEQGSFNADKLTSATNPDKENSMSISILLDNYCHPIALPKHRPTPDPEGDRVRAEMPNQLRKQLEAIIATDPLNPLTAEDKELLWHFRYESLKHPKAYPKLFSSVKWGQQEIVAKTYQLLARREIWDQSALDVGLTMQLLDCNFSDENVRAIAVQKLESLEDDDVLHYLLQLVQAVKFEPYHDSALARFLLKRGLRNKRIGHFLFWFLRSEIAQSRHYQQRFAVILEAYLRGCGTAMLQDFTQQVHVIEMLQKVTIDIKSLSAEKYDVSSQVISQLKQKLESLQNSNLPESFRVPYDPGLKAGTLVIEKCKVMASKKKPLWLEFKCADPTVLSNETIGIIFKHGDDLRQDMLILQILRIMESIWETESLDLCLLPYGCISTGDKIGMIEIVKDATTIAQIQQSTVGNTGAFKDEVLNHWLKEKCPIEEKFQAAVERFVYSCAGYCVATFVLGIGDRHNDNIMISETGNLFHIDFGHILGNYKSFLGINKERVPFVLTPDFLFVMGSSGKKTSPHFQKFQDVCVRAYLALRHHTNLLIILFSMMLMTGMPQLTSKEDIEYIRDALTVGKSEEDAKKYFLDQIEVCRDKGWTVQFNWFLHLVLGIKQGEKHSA
The test system of data set [4] is BT-474. Description: Antitumor activity against PI3KCA mutant human BT474 cells xenografted in BALB/c nude mouse assessed as tumor growth inhibition at 15 mg/kg, po administered once daily and measured after 30 days by caliper method relative to control. It counts as functional. As to conditions: BT-474, po, 720 h, read-out: TGI.
Data set [5] concerns BT-474. Put plainly: Antitumor activity against PI3KCA mutant human BT474 cells xenografted in BALB/c nude mouse assessed as tumor growth inhibition at 40 mg/kg, po administered once daily and measured after 30 days by caliper method relative to control. It counts as functional. As to conditions: BT-474, po, 720 h, read-out: TGI. On the technique in general: Xenograft models place foreign cells or tissue in a host animal.

For data set [6], the system named is BT-474. Put plainly: Antitumor activity against PI3KCA mutant human BT474 cells xenografted in po dosed BALB/c nude mouse assessed as tumor growth inhibition administered once daily and measured after 30 days by caliper method. Type of data set: functional, organism-based.
A short description of data set [7]: Volume of distribution in Sprague-Dawley rat at 1 mg/kg, iv by HPLC analysis. Type of data set: ADME, organism-based. As to conditions: in vivo.
Data set [8] in a line: Clearance in Sprague-Dawley rat at 1 mg/kg, iv by HPLC analysis. Type of data set: ADME, organism-based. As to conditions: in vivo.
Data set [9] can be described thus: Protein binding in human plasma measured after 4 hrs by LC-MS/MS analysis. Type of data set: ADME, cell-free. As to conditions: read-out: PPB (converted).
Data set [10] is described as follows: Clearance in Beagle dog cryopreserved hepatocytes incubated for 10 mins under shaking condition by LC-MS/MS analysis. Type of data set: ADME, cell-based, Canis lupus familiaris, Hepatocyte. As to conditions: read-out: CLH.

A word on the IC50: it is the concentration needed to halve the response being measured. Broadly, the Vd is the apparent volume that relates the amount in the body to the concentration in plasma or blood. Lower therefore signals little distribution into tissue. One may read the clearance as the rate of elimination divided by the concentration. A low value points to a low capacity for elimination. In the case of `CNC(=O)[C@H](C)Cn1cnc2ccc(-c3cnc(OC)c(NS(=O)(=O)c4ccc(F)cc4Cl)c3)cc2c1=O`, the inhibition in vivo at 30 mg/kg in data set [1] turned out to be 73%. In addition, the IC50 was 1390 nM in data set [2] and more than 10000 nM in data set [3]. Also, the inhibition in vivo at 15 mg/kg in data set [4] was 62.5%. Besides, the inhibition in vivo at 40 mg/kg in data set [5] came to 90.7%. Besides, the TGI result in [6] is “Dose-dependent effect”. Moreover, the Vd in data set [7] came out at 0.321 L/kg. The compound further came in with a clearance in [8] of 5.28 mL/min/kg. Moreover, the fraction unbound at 4 h in [9] was 0.014. The CLint scaled in data set [10] was less than 44 mL/min/kg.
